Test results as given in ChEMBL document CHEMBL1152464, “Toluidine blue-mediated photodynamic effects on staphylococcal biofilms” (2008).
Calls of active or inactive are those of the source. The calls are words filed in the database; no cut-off is given here.

Tests used:
[1] = test system: Staphylococcus epidermidis; assay: Phototoxicity against Staphylococcus epidermidis 1457 grown as biofilms assessed as reduction in adherent bacterial count incubated at 40 uM for 30 mins followed by irradiation with 100 J/cm'2 laser light by scanning electron microscopy in presence of TEDTA pretreated for 1 hr; assay type: functional, organism-based
Procedure, shortened: (§1)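 Thermanox coverslip biofilms (plasma-precoated for S. aureus) were pretreated with 20 mM TEDTA for 1 h, given 40 μM TBO for 30 min in the dark, and irradiated at 100 J/cm². They were then fixed in glutaraldehyde/cacodylate, dehydrated in graded ethanol, critical-point dried, gold-coated, and imaged by SEM at ×1,000.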

[2] = test system: Staphylococcus epidermidis; assay: Antimicrobial activity against Staphylococcus epidermidis 1457 grown as biofilms at 40 uM incubated in dark for 30 mins; assay type: functional, organism-based
Procedure, shortened: (§2)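 Biofilms grown 16 h at 37°C in polystyrene wells from overnight TSB cultures diluted in TSB + 0.25% glucose (S. epidermidis 1:200, S. aureus 1:50, S. aureus wells precoated with 20% human plasma). TBO in PBS added, kept dark 30 min at 37°C, no light. Biofilms scraped, sonicated, vortexed, and plated on TSB agar. CFU counted after 24 h at 37°C in the dark and compared with PBS-only controls.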

Staphylococcus aureus [3] = assay: Increase in phototoxicity against Staphylococcus aureus isolate LP grown as biofilms incubated at 40 uM for 30 mins followed by irradiation with 100 J/cm'2 laser light in presence of TEDTA pretreated for 1 hr; assay type: functional, organism-based
Procedure, shortened: (§3)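 Biofilms were pretreated with 20 mM TEDTA in PBS for 1 h. They were then given 40 μM TBO, 30 min in the dark at 37°C, and 640 nm laser at 42 mW/cm² to 100 J/cm². Colony counts were made after scraping, sonication, and plating. Controls: TEDTA+TBO without light, TEDTA alone, and untreated. Survival was compared with TBO + light without TEDTA using an unpaired two-sided t test.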

Staphylococcus aureus [4] = assay: Phototoxicity against Staphylococcus aureus isolate LP grown as biofilms assessed as dead cells incubated at 40 uM for 30 mins in dark using SYTO9 staining by confocal laser scanning microscopy in presence of TEDTA pretreated for 1 hr; assay type: functional, organism-based
Procedure, shortened: (§4)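 Coverslip biofilms (plasma-coated for S. aureus) were pretreated with 20 mM TEDTA for 1 h and exposed to 40 μM TBO for 30 min in the dark. They were stained with SYTO9 plus propidium iodide for 15 min at 22°C in the dark and examined by confocal laser scanning microscopy for red (dead) versus green (viable) cells.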

[5] = test system: Staphylococcus epidermidis; assay: Phototoxicity against Staphylococcus epidermidis 1457 grown as biofilms incubated at > 40 uM followed by irradiation with 1 to 200 J/cm2 laser light; assay type: functional, organism-based
Procedure, shortened: (§5)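 Biofilms were grown 16 h at 37°C in TSB + 0.25% glucose, with plasma-coated wells for S. aureus. They were then incubated with TBO (10–80 μM tested) in the dark for 30 min at 37°C and irradiated with a 640 nm diode laser, 1-cm spot, 42 mW/cm², at varied light doses. Cells were scraped, sonicated, serially diluted, and plated. Surviving fraction is CFU (TBO + light)/CFU (TBO alone). Duplicate biofilms, three experiments.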

Staphylococcus aureus [6] = assay: Phototoxicity against Staphylococcus aureus isolate LP grown as biofilms assessed as reduction in adherent bacterial count incubated at 40 uM for 30 mins followed by irradiation with 100 J/cm'2 laser light by scanning electron microscopy; assay type: functional, organism-based
Procedure, shortened: (§6)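 Biofilms were grown on Thermanox coverslips in TSB, precoated with 20% human plasma for S. aureus, and incubated with 40 μM TBO for 30 min in the dark, either unirradiated or irradiated at 100 J/cm². They were washed, fixed in 2.5% glutaraldehyde/0.1 M cacodylate pH 7.2 for 1 h at 4°C, ethanol-dehydrated, critical-point dried, and gold-coated. SEM was at ×1,000.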

Staphylococcus aureus [7] = assay: Phototoxicity against Staphylococcus aureus isolate LP grown as biofilms assessed as decrease in survival incubated at 40 uM followed by irradiation with 1 to 200J/cm2 laser light; assay type: functional, organism-based; procedure, shortened: as §5
[8] = test system: Staphylococcus epidermidis; assay: Phototoxicity against Staphylococcus epidermidis 1457 grown as biofilms assessed as log reduction in survival fraction incubated at 40 uM for 30 mins followed by irradiation with 100 J/cm'2 laser light in presence of TEDTA pretreated for 1 hr; assay type: functional; procedure, shortened: as §3
[9] = test system: Staphylococcus epidermidis; assay: Phototoxicity against Staphylococcus epidermidis 1457 grown as biofilms assessed as reduction in adherent bacterial count incubated at 40 uM for 30 mins followed by irradiation with 100 J/cm'2 laser light by scanning electron microscopy; assay type: functional, organism-based; procedure, shortened: as §6
Staphylococcus aureus [10] = assay: Phototoxicity against Staphylococcus aureus isolate LP grown as biofilms assessed as appearance of large cellular aggregates surrounded by extracellular matrix incubated at 40 uM for 30 mins in dark by scanning electron microscopy; assay type: functional, organism-based; procedure, shortened: as §6
Staphylococcus aureus [11] = assay: Phototoxicity against Staphylococcus aureus isolate LP grown as biofilms assessed as dead cells incubated at 40 uM for 30 mins followed by irradiation with 100 J/cm'2 laser light using SYTO9 staining by confocal laser scanning microscopy; assay type: functional, organism-based
Procedure, shortened: (§7)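 Biofilms were grown 16 h at 37°C on glass coverslips, plasma-coated for S. aureus, and treated with 40 μM TBO for 30 min in the dark, then left dark or irradiated at 640 nm to 100 or 200 J/cm². They were stained with SYTO9/propidium iodide (1 μl of each stock per 3 ml PBS) for 15 min at 22°C in the dark and imaged by confocal microscopy. Red = membrane-damaged/dead, green = viable.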

Staphylococcus aureus [12] = assay: Phototoxicity against Staphylococcus aureus isolate LP grown as biofilms assessed as dead cells incubated at 40 uM for 30 mins followed by irradiation with 200 J/cm'2 laser light using propidium iodide staining by confocal laser scanning microscopy; assay type: functional, organism-based; procedure, shortened: as §7
Staphylococcus aureus [13] = assay: Antimicrobial activity against Staphylococcus aureus isolate LP grown as biofilms at 40 uM incubated in dark for 30 mins; assay type: functional, organism-based; procedure, shortened: as §2
[14] = test system: Staphylococcus epidermidis; assay: Phototoxicity against Staphylococcus epidermidis 1457 grown as biofilms assessed as decrease in survival incubated at 40 uM followed by irradiation with 1 to 200 J/cm2 laser light; assay type: functional, organism-based; procedure, shortened: as §5
Staphylococcus aureus [15] = assay: Phototoxicity against Staphylococcus aureus isolate LP grown as biofilms assessed as dead cells incubated at 40 uM for 30 mins in dark using SYTO9 staining by confocal laser scanning microscopy; assay type: functional, organism-based; procedure, shortened: as §7
Staphylococcus aureus [16] = assay: Phototoxicity against Staphylococcus aureus isolate LP grown as biofilms incubated at > 40 uM followed by irradiation with 1 to 200 J/cm2 laser light; assay type: functional, organism-based; procedure, shortened: as §5
[17] = test system: Staphylococcus epidermidis; assay: Phototoxicity against Staphylococcus epidermidis 1457 grown as biofilms assessed as appearance of large cellular aggregates surrounded by extracellular matrix incubated at 40 uM for 30 mins in dark by scanning electron microscopy; assay type: functional, organism-based; procedure, shortened: as §6
[18] = test system: Staphylococcus epidermidis; assay: Phototoxicity against Staphylococcus epidermidis 1457 grown as biofilms assessed as dead cells incubated at 40 uM for 30 mins followed by irradiation with 100 J/cm'2 laser light using SYTO9 staining by confocal laser scanning microscopy; assay type: functional, organism-based; procedure, shortened: as §7
[19] = test system: Staphylococcus epidermidis; assay: Phototoxicity against Staphylococcus epidermidis 1457 grown as biofilms assessed as dead cells incubated at 40 uM for 30 mins in dark using SYTO9 staining by confocal laser scanning microscopy in presence of TEDTA pretreated for 1 hr; assay type: functional, organism-based; procedure, shortened: as §4
[20] = Ratio of phototoxicity against Staphylococcus aureus isolate LP grown as biofilms to phototoxicity against Staphylococcus epidermidis 1457; assay type: functional
Procedure, shortened: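 Cell survival for each species was derived as CFU (TBO + light)/CFU (TBO alone) after biofilms were incubated with 40 μM TBO for 30 min in the dark and irradiated with a 640 nm diode laser at 42 mW/cm², compared at 25 J/cm². Unpaired two-sided t test.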

Staphylococcus aureus [21] = assay: Phototoxicity against Staphylococcus aureus isolate LP grown as biofilms assessed as reduction in adherent bacterial count incubated at 40 uM for 30 mins followed by irradiation with 100 J/cm'2 laser light by scanning electron microscopy in presence of TEDTA pretreated for 1 hr; assay type: functional, organism-based; procedure, shortened: as §1
[22] = test system: Staphylococcus epidermidis; assay: Phototoxicity against Staphylococcus epidermidis 1457 grown as biofilms assessed as dead cells incubated at 40 uM for 30 mins in dark using SYTO9 staining by confocal laser scanning microscopy; assay type: functional, organism-based; procedure, shortened: as §7
[23] = test system: Staphylococcus epidermidis; assay: Phototoxicity against Staphylococcus epidermidis 1457 grown as biofilms assessed as dead cells incubated at 40 uM for 30 mins followed by irradiation with 200 J/cm'2 laser light using propidium iodide staining by confocal laser scanning microscopy; assay type: functional, organism-based; procedure, shortened: as §7

## Cc1cc2nc3ccc(N(C)C)cc3[s+]c2cc1N.[Cl-] [TOLONIUM CHLORIDE]
[1]
  Activity: Active
[2]
  Activity: inactive
Staphylococcus aureus [3]
  Activity: inactive
Staphylococcus aureus [4]
  Activity: Active
[5]
  Activity: Active
Staphylococcus aureus [6]
  Activity: Active
Staphylococcus aureus [7]
  Activity: Active
[8]
  Activity: 1
[9]
  Activity: Active
Staphylococcus aureus [10]
  Activity: Active
Staphylococcus aureus [11]
  Activity: inactive
Staphylococcus aureus [12]
  Activity: Active
Staphylococcus aureus [13]
  Activity: inactive
[14]
  Activity: Active
Staphylococcus aureus [15]
  Activity: inactive
Staphylococcus aureus [16]
  Activity: Active
[17]
  Activity: Active
[18]
  Activity: inactive
[19]
  Activity: Active
[20]
  Ratio: 10
Staphylococcus aureus [21]
  Activity: Active
[22]
  Activity: inactive
[23]
  Activity: Active
